Bioassay records: PubChem, The Scripps Research Institute Molecular Screening Center
An excerpt weighted towards active compounds, which were near 4.6% of everything screened.
GPR7 antagonist = GPR7 receptor antagonists, primary screen, cell-based, fluorescence, single concentration; Neuropeptides B/W receptor type 1 (Homo sapiens), P48145; GPR7-expressing cells, fluorescence antagonist assay; inhibition, % at 4.4 µM; actives 1.1% (n = 290,000); in the data active = inhibition above about 16%, passing the limit was not always enough;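 note: cells stimulated with the agonist NPW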
Target sequence (P48145 whole entry, looked up): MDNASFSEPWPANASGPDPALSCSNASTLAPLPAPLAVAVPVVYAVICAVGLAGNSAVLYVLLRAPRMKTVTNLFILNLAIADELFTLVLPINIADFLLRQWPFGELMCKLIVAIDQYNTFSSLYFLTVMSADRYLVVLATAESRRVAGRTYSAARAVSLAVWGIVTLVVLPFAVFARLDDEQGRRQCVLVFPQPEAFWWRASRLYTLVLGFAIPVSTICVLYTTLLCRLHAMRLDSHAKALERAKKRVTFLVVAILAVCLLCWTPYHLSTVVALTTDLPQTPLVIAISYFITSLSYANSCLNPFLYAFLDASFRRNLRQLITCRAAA
TAAR1 ag = human TAAR1 agonists, primary screen, Fluo-8 calcium fluorescence, CHO RD-HGA16 cells | Trace amine-associated receptor 1 (Homo sapiens), Q96RJ0 | vehicle wells 0%, saturating PEA agonist 100% | activation, % at 3 µM | actives 0.99% (n = 360,000) | AID 624467, 2012;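 active = activation above the mean activation of all test compounds in the run plus 3 SD, cut at about 38% in these data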
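Benchmarks: low control DMSO, high control PEA (EC100); System: CHO RD-HGA16 cells carrying human TAAR1 plus Gα16; Detection: Fluo-8 fluorescence, 5 s baseline then 140 s kinetic read; Schedule: 17-24 h plating, Fluo-8 75 min 37 °C, 30 min RT; Read-out basis: % activation from peak over basal fluorescence ratio, DMSO-to-PEA scaled.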
CHO parental Ca = ATP-evoked calcium signal inhibitors, parental CHO, primary screen, counter-screen for OX1R antagonist project, cell-based, fluorescence, Fluo-8 calcium dye | parental CHO-K1, ATP-induced calcium, Fluo-8 fluorescence | inhibition, % at 5.6 µM | actives 0.63% (n = 330,000);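 active = inhibition above that plate's mean sample inhibition plus 3 SD, cut at about 26% in these data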
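Assay system – parental CHO cells · Reagent – ATP stimulus · Detection – intracellular calcium via Fluo-8 no-wash fluorescent dye · Evaluation – percent inhibition of ATP-evoked calcium rise, normalized to controls · Controls – ATP wells versus no-ATP DMSO wells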
TAAR1 antagonist = human TAAR1 antagonists, primary screen, Fluo-8 calcium fluorescence, CHO RD-HGA16 cells. inhibition, % at 3 µM. antagonist. AID 624466, 2012. actives 1.5% (n = 360,000);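 active = inhibition above a per-plate cutoff, the mean inhibition of test compounds on that plate plus 3 SD, cut at about 49% in these data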
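Assay system: CHO-derived RD-HGA16 cells stably expressing human TAAR1 plus Gα16. Timing: 140 s kinetic read after compound, 140 s after agonist. Technique: kinetic Fluo-8 calcium fluorescence measurement. Measure: % inhibition of agonist calcium response.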
OX1R antag-1 = OX1R (HCRTR1) antagonists, primary screen, fluorescence, CHO/OX1R cells, Fluo-8 calcium, orexin A; inhibition, % at 5 µM; Orexin/Hypocretin receptor type 1 (Homo sapiens), O43613; actives 0.43% (n = 330,000); Fluo-8 calcium fluorescence;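 active = inhibition above its plate's threshold, mean inhibition of all tested compounds on the plate plus 3 SD, cut at about 37% in these data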
Target sequence (O43613 whole entry, looked up): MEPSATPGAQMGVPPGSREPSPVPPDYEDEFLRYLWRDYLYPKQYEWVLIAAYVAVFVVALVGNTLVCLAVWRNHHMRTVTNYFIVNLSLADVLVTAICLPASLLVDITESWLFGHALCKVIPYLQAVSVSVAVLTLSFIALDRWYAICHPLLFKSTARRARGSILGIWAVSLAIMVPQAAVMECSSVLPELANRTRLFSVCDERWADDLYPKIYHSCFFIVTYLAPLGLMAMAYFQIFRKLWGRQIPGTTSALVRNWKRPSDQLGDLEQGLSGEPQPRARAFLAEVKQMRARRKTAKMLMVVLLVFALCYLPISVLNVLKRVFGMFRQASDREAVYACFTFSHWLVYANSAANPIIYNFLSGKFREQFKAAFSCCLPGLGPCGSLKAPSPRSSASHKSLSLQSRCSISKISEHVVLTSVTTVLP
OX1R antag-2 = antagonists of human orexin 1 receptor (OX1R). Orexin/Hypocretin receptor type 1 (Homo sapiens), O43613. actives 1.8% (n = 330,000). OX1R-expressing cells, FRET antagonist read-out. inhibition, % at 6.6 µM. AID 485270, 2010; in the data active = inhibition mostly above about 38%, no sharp cut-off; inactive = mostly below about 40%
OX1R Ca confirm = OX1R (HCRTR1) antagonists, confirmation, fluorescence, CHO/OX1R cells, Fluo-8 calcium, orexin A; shares compounds with OX1R antag-1; orexin A calcium Fluo-8 fluorescence; inhibition, % at 5 µM; actives 38% (n = 1,100); in the data active = inhibition above about 29%
CHO Ca triplic = ATP-evoked calcium inhibition in parental CHO, counter-screen for OX1R antagonist project, cell-based, fluorescence, CHO-K1, triplicate | shares compounds with OX1R antag-1 | ATP-induced calcium, Fluo-8 fluorescence | inhibition, % at 5.6 µM | actives 9.3% (n = 1,100) | AID 492965, 2010;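 active = inhibition above a per-plate limit, the mean inhibition of that plate's test compounds plus 3 SD, cut at about 25% in these data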
Of the large screens only hits and unclear results are named; the others gave an inactive call (follow-up assays come after a bar, where shown).

COc1ccc(/C=C2\C(=O)NCC(=O)N2C)cc1	none
CN(C)c1ccc(Nc2nc(N)c3ccccc3n2)cc1	none
CN1C(=O)c2ccccc2C(C(=O)NCCCN2CCCC2=O)C1c1c[nH]c2ccccc12 (configuration not stated)	none
CCC(C)c1ccccc1N1CC(C(=O)Nc2ccc(N3CCOCC3)cc2)CC1=O (configuration not stated)	none (no result: GPR7 antagonist)
CSc1ccc(CN(C)C(=O)c2cccc(S(=O)(=O)NCc3ccccc3)c2)cc1	OX1R antag-1 39.8 | OX1R Ca confirm inactive | CHO Ca triplic inactive
CC(Oc1ccc(Br)cc1Cl)C(=O)Nc1ccncc1 (configuration not stated)	none | OX1R Ca confirm 32.8 | CHO Ca triplic inactive
O=C(c1ccccc1)N1CCN(c2nc3ccc([N+](=O)[O-])cc3s2)CC1	none | OX1R Ca confirm inactive | CHO Ca triplic inactive
O=C(CCNS(=O)(=O)c1ccccc1C(F)(F)F)N1CCN(C(c2ccccc2)c2ccccc2)CC1	none (no result: GPR7 antagonist)
COC(=O)CSc1nc2c(c(-c3ccco3)c1C#N)CCCC2	none (no result: TAAR1 ag, TAAR1 antagonist)
Cc1cc(=O)oc2c(CN3CCCC3)c(O)ccc12	none
COc1ccc(-c2oc3c(OC)c(OC)c(OC)c(O)c3c(=O)c2OC)cc1OC	none
Cc1cc(C)nc(SCC(=O)Nc2ccc(N3CCOCC3)c(Cl)c2)n1	none | OX1R Ca confirm inactive | CHO Ca triplic 30.6
Cc1ccc(C)c(C(=O)CSc2nc(C)cc(=O)[nH]2)c1	none
Cc1ccc(C(=O)OCc2cn3ccccc3n2)cc1	none
O=C(c1ccco1)N1CCN(c2ncccn2)CC1	none | OX1R Ca confirm inactive | CHO Ca triplic inactive
O=C(NCCc1ccc2c(c1)OCO2)C1CCN(S(=O)(=O)c2ccc(Cl)cc2)CC1	none
CC(C)(C)S(=O)(=O)N1C[C@H]2CC(=O)C(CCO)=C2[C@@H]1CCO	none (no result: GPR7 antagonist, CHO parental Ca, OX1R antag-1, OX1R antag-2)
Cc1cccc(NS(=O)(=O)c2cccc3nsnc23)c1	none
O=CNCC(=O)NCCc1ccc(Cl)cc1	none
CC(=O)n1cc([C@@H]2C=C(C(=O)NCc3ccccc3)O[C@H](OCc3ccc(CO)cc3)C2)c2ccccc21	TAAR1 antagonist 61.5 (no result: GPR7 antagonist) | OX1R Ca confirm inactive | CHO Ca triplic inactive
O=S(=O)([O-])CCC[n+]1c(/C=C\Nc2ccccc2)oc2ccc(-c3ccccc3)cc21	none (no result: TAAR1 ag, CHO parental Ca, TAAR1 antagonist, OX1R antag-1, OX1R antag-2)
Fc1ccccc1NC(=S)NCCc1ccc(Cl)cc1	none (no result: CHO parental Ca, OX1R antag-1, OX1R antag-2)
Cc1cc(C)nc(N2CCC(C(=O)NCc3ccccc3)CC2)n1	none
COc1ccc(N2CCN(C(CNC(=O)C(C)(C)C)c3ccco3)CC2)cc1 (configuration not stated)	none
CS(=O)(=O)N(Cc1ccco1)CC(O)Cn1c2ccccc2c2ccccc21 (configuration not stated)	OX1R antag-1 51.1 | OX1R Ca confirm 30.3 | CHO Ca triplic inactive
Cc1ccc(S(=O)(=O)/N=C2/NC(=O)/C(=C/c3ccccc3)S2)cc1	none
FC(F)(F)c1nnc(Nc2ccc(Cl)cc2)s1	OX1R antag-1 42.4 | OX1R Ca confirm inactive | CHO Ca triplic inactive
Cn1nc(C(=O)OCC(=O)c2ccccc2)c2ccccc2c1=O	none (no result: GPR7 antagonist)
CC(C)(C)c1ccc(S(=O)(=O)N(CCCN2CCOCC2)Cc2cccs2)cc1	OX1R antag-1 102.7 | OX1R Ca confirm inactive | CHO Ca triplic inactive
COc1cccc(CN2C(=O)C(C)N(C(=O)c3c(F)cccc3F)c3ccccc32)c1 (configuration not stated)	none | OX1R Ca confirm inactive | CHO Ca triplic inactive
Cc1ccc2nc(-c3ccc(F)cc3)c(Cc3cccc(F)c3)n2c1	none (no result: GPR7 antagonist, CHO parental Ca, OX1R antag-1, OX1R antag-2)
COc1ccc(NS(=O)(=O)c2cccc(NC(=O)COc3ccccc3[N+](=O)[O-])c2)cc1	OX1R antag-1 50.8 (no result: GPR7 antagonist) | OX1R Ca confirm inactive | CHO Ca triplic inactive
CCOc1cc(S(=O)(=O)Nc2ccccc2CC)ccc1Cl	OX1R antag-1 56.1 | OX1R Ca confirm inactive | CHO Ca triplic inactive
CCNC(=O)Nc1cc(S(=O)(=O)Nc2ccc(OC)cc2)ccc1N1CCOCC1	OX1R antag-1 41.0 (no result: GPR7 antagonist, TAAR1 ag, TAAR1 antagonist) | OX1R Ca confirm 35.6 | CHO Ca triplic 75.0
CC1=CC(C)(C)N(S(=O)(=O)c2ccc(C)cc2)c2ccc(C)cc21	none | OX1R Ca confirm inactive | CHO Ca triplic 55.6
O=S(=O)(c1ccc2c(c1)OCCO2)N1CCN(Cc2ccccc2)CC1	none | OX1R Ca confirm inactive | CHO Ca triplic inactive
CC(=O)NC(C)C(=O)OCC(=O)Nc1ccc(Br)cc1 (configuration not stated)	none | OX1R Ca confirm inactive | CHO Ca triplic inactive
CCOC(=O)C1=CC[C@@H](c2ccccc2Cl)N(S(=O)(=O)c2ccc(C)cc2)[C@H]1C(=O)OCC	OX1R antag-1 60.0 (no result: GPR7 antagonist) | OX1R Ca confirm inactive | CHO Ca triplic inactive
CC(S(=O)(=O)c1ccccc1)S(=O)(=O)c1ccccc1	none (no result: GPR7 antagonist, CHO parental Ca, OX1R antag-1, OX1R antag-2)
COc1ccc(NC(=O)COc2coc(CN3CCc4ccccc43)cc2=O)cc1	none (no result: GPR7 antagonist)
c1cnc2c(OCc3nc4ccccc4[nH]3)cccc2c1	none
CCCCn1c(=O)nc2n(-c3ccc(C)cc3)c3ccccc3cc-2c1=O	none
O=C(O)COCC(=O)N1CCN(C2c3ccccc3-c3ccccc32)CC1	none
COc1ccc(-c2nc(CN(Cc3cnn(C)c3)C(C)C)c(C)o2)c(OC)c1	none
